Legend:
Drug-drug interaction = format: in vivo, human; conditions: ITZ 200 mg oral solution once daily; during the blood sampling period for VPR
Outline: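 This was a fixed-sequence, open-label study. In period 1, the test compound was given as a single oral 4 mg tablet, fasted, with water. After a washout of ≥ 4 weeks, itraconazole 200 mg oral solution was given once daily for 14 days. On day 4 the test compound was dosed 1 h after itraconazole. Plasma was sampled to 11 or 13 days and measured by validated LC–MS/MS. Non-compartmental analysis was used. Log-transformed AUC0–11d and Cmax were analysed by ANOVA with treatment and subject effects, giving ratio estimates, 90% CI and 95% PI.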

[1] = ulipristal acetate with ketoconazole; cited from earlier work

geometric mean ITZ trough concentrations (Drug-drug interaction)	SMILES	increase in exposure with ketoconazole [1]
above 530 µg/L	CCC(C)n1ncn(-c2ccc(N3CCN(c4ccc(OCC5COC(Cn6cncn6)(c6ccc(Cl)cc6Cl)O5)cc4)CC3)cc2)c1=O (centres unmarked) [ITZ, Itraconazole]	
	CC(=O)O[C@]1(C(C)=O)CC[C@H]2[C@@H]3CCC4=CC(=O)CCC4=C3[C@@H](c3ccc(N(C)C)cc3)C[C@@]21C [ulipristal acetate]	5.8 fold

From publication PMC6028879 (Clinical Pharmacokinetics, 2018)
